Where a SMILES comes first, the peptide text is derived from it. [ ]: non-standard residue; d: D form. The star is where a group is joined. Tyr(Nα,Nα-allyl2) = C=CCN(CC=C)[C@@H](Cc1ccc(O)cc1)C(=O)*; Aib = CC(C)(N)C(=O)O
Legend:
Cavia porcellus [1] = organism: Cavia porcellus; assay: Antagonistic activity against EK in guinea pig ileal longitudinal muscle (GPI); format: functional, Muscle tissue
Summary of the method: (§1)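 Electrically stimulated guinea pig ileal longitudinal muscle or mouse vas deferens. Test ligand incubated 15 min before standard agonist challenge (morphine, ethylketazocine or DADLE). Ligand at 100 nM, or at 10, 20 or 30 nM when it had agonist activity, kept at or below its ED20.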

Cavia porcellus [2] = organism: Cavia porcellus; assay: Antagonistic activity against morphine in guinea pig ileal longitudinal muscle (GPI); format: functional, Muscle tissue; summary of the method: as §1
Cavia porcellus [3] = organism: Cavia porcellus; assay: The compound was tested for opioid agonist activity against guinea pig ileal longitudinal muscle (GPI); format: functional, Muscle tissue
Summary of the method: (§2)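 Electrically stimulated guinea pig ileal longitudinal muscle and mouse vas deferens. For full agonists, 4-6 concentrations gave concentration-response curves compared with standard agonists in the same preparation. IC50 is the concentration giving a half-maximal response, with 95% confidence limits.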

Cavia porcellus [4] = organism: Cavia porcellus; assay: Opiod agonistic activity against delta enriched smooth muscle preparation.; format: functional; settings: Muscle tissue
Mus musculus [5] = organism: Mus musculus; assay: Antagonistic activity against DADLE in smooth muscle preparation (MVD); format: functional, Muscle tissue; summary of the method: as §1
Mus musculus [6] = organism: Mus musculus; assay: Antagonistic activity against morphine in smooth muscle preparation (MVD); format: functional, Muscle tissue; summary of the method: as §1
Mus musculus [7] = organism: Mus musculus; assay: The compound was evaluated for antinociceptive potency using tail flick assay in mice; format: functional
Summary of the method: (§3)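 Mouse antinociception by abdominal stretch or tail flick assay. Test compound given icv. ED50 in nmol/mouse with 95% confidence limits.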

Mus musculus [8] = organism: Mus musculus; assay: Effect of the opioid antagonist (beta-funaltrexamine, mu) on the antinociceptive potency using abdominal stretch assay in mice.; format: functional, Abdomen
Summary of the method: (§4)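 Mice pretreated sc with β-FNA 20 µmol/kg 24 h before, norBNI 12 µmol/kg 2 h before, or NTI 44 µmol/kg 0.5 h before. Test compound then given icv in the abdominal stretch or tail flick assay. ED50 ratio is pretreated ED50 divided by control ED50, with 95% confidence limits.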

Mus musculus [9] = organism: Mus musculus; assay: Effect of the opioid antagonist (beta-funaltrexamine, mu) on the antinociceptive potency using tail flick assay in mice.(values in the parenthesis indicate 95% confidence limits); format: functional
Summary of the method: (§5)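 Mice, tail flick assay. Antagonist given sc beforehand: beta-FNA 20 µmol/kg 24 h before, or norBNI 12 µmol/kg 2 h before. Test compound then given icv. ED50 ratio = ED50 of test compound in pretreated mice divided by control ED50, with 95% confidence limits.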

Mus musculus [10] = organism: Mus musculus; assay: Effect of the opioid antagonist (naltrindole, delta) on the antinociceptive potency using abdominal stretch assay in mice; format: functional, Abdomen; summary of the method: as §4
Mus musculus [11] = organism: Mus musculus; assay: Effect of the opioid antagonist (naltrindole, delta) on the antinociceptive potency using tail flick assay; format: functional; summary of the method: as §4
Mus musculus [12] = organism: Mus musculus; assay: Effect of the opioid antagonist (norbinaltorphimine, kappa) on the antinociceptive potency using abdominal stretch assay in mice.; format: functional, Abdomen; summary of the method: as §4
Mus musculus [13] = organism: Mus musculus; assay: Effect of the opioid antagonist (norbinaltorphimine, kappa) on the antinociceptive potency using tail flick assay in mice; format: functional; summary of the method: as §5
Mus musculus [14] = organism: Mus musculus; assay: The compound was tested for antagonizing the antinociceptive potency of DPDPE using abdominal assay in mice.; format: functional, Abdomen
Summary of the method: (§6)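 Mice, abdominal stretch assay. Agonist peak times after icv dosing: DSLET 10 min, DPDPE 20 min, U50488H 15 min, morphine 30 min. Read-out is the agonist ED50 ratio with 95% confidence limits.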

Mus musculus [15] = organism: Mus musculus; assay: The compound was tested for antagonizing the antinociceptive potency of DSLET using abdominal assay in mice.; format: functional, Abdomen; summary of the method: as §6
Mus musculus [16] = organism: Mus musculus; assay: The compound was tested for antagonizing the antinociceptive potency of U-50,488H using abdominal assay in mice; format: functional, Abdomen; summary of the method: as §6
Mus musculus [17] = organism: Mus musculus; assay: The compound was tested for antagonizing the antinociceptive potency of morphine using abdominal assay in mice; format: functional, Abdomen; summary of the method: as §6
[18] = molecular target: Kappa-type opioid receptor (Cavia porcellus, UniProt P41144); assay: The compound was evaluated for binding affinity against the opioid receptor kappa in guinea pig brain membranes using [3H]- U-69,593; format: cell membranes, Membrane
Summary of the method: (§7)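 Competition binding on guinea pig brain membranes. δ sites labelled with [3H]DPDPE, μ with [3H]DAMGO, κ with [3H]U69593. A footnote also describes κ labelling with [3H]ethylketazocine in the presence of 1 µM DAMGO.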

Mu-type opioid receptor [19] = molecular target: T1, Mu-type opioid receptor (Cavia porcellus, UniProt P97266); assay: The compound was evaluated for binding affinity against opioid receptor mu in guinea pig brain membranes using [3H]- DAMGO as ligand; format: cell membranes, Membrane; summary of the method: as §7
Mus musculus [20] = organism: Mus musculus; assay: The compound was evaluated for antinociceptive potency using abdominal stretch assay in mice; format: functional, Abdomen; set-up: unit not given here; summary of the method: as §3
Opioid receptor = Opioid receptor (Mus musculus, UniProt P42866+P32300+P33534); assay: Compound was tested for agonistic activity against the opioid receptor in electrically stimulated mouse vas deference; format: functional; summary of the method: as §2
[21] = test system: Delta-type opioid receptor; assay: Selectivity for kappa to delta opioid receptors was determined; settings: Cavia porcellus
[22] = molecular target: Mu-type opioid receptor (Cavia porcellus) (UniProt P97266); assay: Selectivity for mu to delta opioid receptors was determined
Mus musculus [23] = organism: Mus musculus; assay: The compound was evaluated for antinociceptive potency using abdominal stretch assay in mice.; format: functional, Abdomen; summary of the method: as §3
Mus musculus [24] = organism: Mus musculus; assay: The compound was tested for opioid agonist activity against mouse vas deferens (MVD); format: functional; summary of the method: as §2
[25] = The compound was evaluated for binding affinity against Opioid receptor delta 1 in guinea pig brain membrane using [3H]- DPDPE as ligand
Cavia porcellus [26] = organism: Cavia porcellus; assay: Opiod agonistic activity against delta enriched smooth muscle preparation; format: functional; settings: Muscle tissue
Mus musculus [27] = organism: Mus musculus; assay: The compound was tested for antagonizing the antinociceptive potency of DPDPE using abdominal assay in mice.(values in the parenthesis indicate 95% confidence limits); format: functional, Abdomen
Mus musculus [28] = organism: Mus musculus; assay: The compound was tested for antagonizing the antinociceptive potency of DSLET using abdominal assay in mice.(values in the parenthesis indicate 95% confidence limits); format: functional, Abdomen
Mus musculus [29] = organism: Mus musculus; assay: The compound was tested for antagonizing the antinociceptive potency of U-50,488H using abdominal assay in mice.(values in the parenthesis indicate 95% confidence limits); format: functional, Abdomen
Mus musculus [30] = organism: Mus musculus; assay: The compound was tested for antagonizing the antinociceptive potency of morphine using abdominal assay in mice.(values in the parenthesis indicate 95% confidence limits); format: functional, Abdomen
Mu-type opioid receptor [31] = molecular target: T1, Mu-type opioid receptor; assay: The compound was evaluated for binding affinity against Opioid receptor mu 1 in guinea pig brain membranes; format: cell membranes, Membrane; summary of the method: as §7
Cavia porcellus [32] = organism: Cavia porcellus; assay: The compound was evaluated for antagonistic activity by incubating with the smooth muscle preparation (GPI) for 15 min prior to testing with Ethylketazocine (EK); format: functional, Muscle tissue; summary of the method: as §1
Cavia porcellus [33] = organism: Cavia porcellus; assay: The compound was evaluated for antagonistic activity by incubating with the smooth muscle preparation (GPI) for 15 min prior to testing with morphine; format: functional, Muscle tissue; summary of the method: as §1
Mus musculus [34] = organism: Mus musculus; assay: The compound was evaluated for antagonistic activity by incubating with the smooth muscle preparation (MVD) for 15 min prior to testing with DADLE; format: functional, Muscle tissue; summary of the method: as §1
Mus musculus [35] = organism: Mus musculus; assay: The compound was evaluated for antagonistic activity by incubating with the smooth muscle preparation (MVD) for 15 min prior to testing with morphine; format: functional, Muscle tissue; summary of the method: as §1

T1 sequence (P97266 whole entry): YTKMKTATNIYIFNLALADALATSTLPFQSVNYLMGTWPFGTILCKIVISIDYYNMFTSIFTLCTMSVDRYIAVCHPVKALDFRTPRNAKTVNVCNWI
Sequence of Mu-type opioid receptor (Cavia porcellus) (P97266 whole entry): as above
Sequence of Kappa-type opioid receptor (P41144 whole entry): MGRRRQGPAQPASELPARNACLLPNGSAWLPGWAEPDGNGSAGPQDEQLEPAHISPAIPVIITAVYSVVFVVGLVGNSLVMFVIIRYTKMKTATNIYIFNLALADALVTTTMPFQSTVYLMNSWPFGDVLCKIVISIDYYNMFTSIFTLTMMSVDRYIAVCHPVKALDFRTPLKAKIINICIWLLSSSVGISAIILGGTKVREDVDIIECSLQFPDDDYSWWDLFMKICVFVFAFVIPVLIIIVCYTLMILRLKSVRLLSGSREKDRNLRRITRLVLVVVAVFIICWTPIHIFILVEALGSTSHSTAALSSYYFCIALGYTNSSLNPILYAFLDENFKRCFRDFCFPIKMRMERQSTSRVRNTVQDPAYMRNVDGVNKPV

SMILES | IC50 ratio (Cavia porcellus [1]) | IC50 ratio (Cavia porcellus [2]) | Max response (Cavia porcellus [3]) [%] | IC50 ratio (Mus musculus [5]) | IC50 ratio (Mus musculus [6]) | ED50 (Mus musculus [7]) [nmol/mouse] | Ki [18] [nM] | Ki (Mu-type opioid receptor [19]) [nM] | ED50 (Mus musculus [20]) | IC50 (Opioid receptor) [nM] | Ratio [21] | Ratio [22] | Max response (Mus musculus [24]) [%] | further results
Oc1ccc2c3c1O[C@H]1c4[nH]c5ccccc5c4C[C@@]4(O)[C@@H](C2)N(CCc2ccccc2)CC[C@]314 | 0.8 | 0.8 | 15 | 0.6 | 0.9 | 2.2 | > 1000 | > 1000 | 0.4 | 171 | – | – | – | IC50 (Cavia porcellus [4]): 76 nM; ED50 ratio (Mus musculus [8]): 1.3; ED50 ratio (Mus musculus [9]): 5.8; ED50 ratio (Mus musculus [10]): 4; ED50 ratio (Mus musculus [11]): 3.2; ED50 ratio (Mus musculus [12]): 5.5; ED50 ratio (Mus musculus [13]): 21.6; ED50 ratio (Mus musculus [14]): 1.4; ED50 ratio (Mus musculus [15]): 2.8; ED50 ratio (Mus musculus [16]): 0.6; ED50 ratio (Mus musculus [17]): 0.4
Oc1ccc2c3c1O[C@H]1c4[nH]c5ccccc5c4C[C@H]4C(C2)NCC[C@]314 | 1.3 | 0.6 | 20 | 0.8 | 1 | – | 5.3 | 375 | – | 85 | 176 | 71 | – | –
CN1CC[C@]23c4c5ccc(O)c4O[C@H]2c2[nH]c4ccccc4c2C[C@@]3(O)[C@H]1C5 [OXYMORPHINDOLE] | 0.9 | 0.9 | 12 | 1.3 | 0.9 | – | – | – | – | – | 6380 | 669 | 65 | ED50 (Mus musculus [23]): 0.019 nM; Ki [25]: 0.7 nM
C=CCN(CC=C)[C@@H](Cc1ccc(O)cc1)C(=O)NC(C)(C)C(=O)NC(C)(C)C(=O)N[C@@H](Cc1ccccc1)C(=O)N[C@@H](CC(C)C)C(=O)O ({Tyr(Nα,Nα-allyl2)}-[Aib][Aib]FL-OH) | – | – | – | – | – | – | – | – | – | – | > 29 | > 29 | – | Ki [25]: 35 nM
CSCC[C@H](NC(=O)[C@H](Cc1ccc(O)cc1)NC(=O)CNC(=O)CNC(=O)[C@H](Cc1ccccc1)NC(=O)[C@H](CC(C)C)NC(=O)[C@H](N)CO)C(=O)N[C@H](C(=O)O)[C@@H](C)O | – | – | – | – | – | 0.45 | – | – | 0.0032 | – | – | – | – | –
CN1CC[C@]23c4c5ccc(O)c4O[C@H]2c2c(c4ccccc4n2C)C[C@@]3(O)[C@H]1C5 | 0.5 | 0.7 | 9 | 1.2 | 1 | – | – | – | 0.01 | – | – | – | 23 | –
Oc1ccc2c3c1O[C@H]1c4[nH]c5ccccc5c4C[C@@]4(O)C(C2)NCC[C@]314 | 0.8 | 0.7 | 41 | 0.9 | 0.7 | 10.9 | > 1000 | – | 1.1 | 124 | > 357 | 224 | – | IC50 (Cavia porcellus [26]): 121 nM; ED50 ratio (Mus musculus [8]): 0.9; ED50 ratio (Mus musculus [10]): 1.2; ED50 ratio (Mus musculus [11]): 1.6; ED50 ratio (Mus musculus [12]): 1.6; ED50 ratio (Mus musculus [27]): 2.5; ED50 ratio (Mus musculus [28]): 5.4; ED50 ratio (Mus musculus [29]): 0.7; ED50 ratio (Mus musculus [30]): 1.1; Ki (Mu-type opioid receptor [31]): > 1000 nM
Oc1ccc2c3c1O[C@H]1c4[nH]c5ccccc5c4C[C@H]4[C@@H](C2)N(CCc2ccccc2)CC[C@]314 | 0.9 | 0.8 | 1900 | 0.6 | 0.9 | 6.3 | 2620 | 173 | – | 179 | 120 | 8 | – | IC50 (Cavia porcellus [26]): 174 nM
Oc1ccc2c3c1O[C@H]1c4[nH]c5ccccc5c4C[C@H]4[C@@H](C2)N(C/C=C/c2ccccc2)CC[C@]314 | – | – | 2 | – | – | – | > 1000 | > 1000 | – | – | > 9 | > 9 | 19 | IC50 ratio (Cavia porcellus [32]): 0.9; IC50 ratio (Cavia porcellus [33]): 0.8; IC50 ratio (Mus musculus [34]): 0.8; IC50 ratio (Mus musculus [35]): 1.1
CN1CC[C@]23c4c5ccc(O)c4O[C@H]2c2oc4ccccc4c2C[C@@]3(O)[C@H]1C5 | – | – | 23 | – | – | – | – | – | – | – | – | – | 41 | IC50 ratio (Cavia porcellus [32]): 0.8; IC50 ratio (Cavia porcellus [33]): 0.5; IC50 ratio (Mus musculus [34]): 10.2; IC50 ratio (Mus musculus [35]): 0.8
CN1CC[C@]23c4c5ccc(O)c4O[C@H]2c2[nH]c4ccccc4c2C[C@H]3[C@H]1C5 | 0.5 | 1 | 9 | 4.2 | 0.9 | – | – | – | – | – | – | – | 34 | –
Oc1ccc2c3c1O[C@H]1c4[nH]c5ccccc5c4C[C@@]4(O)[C@@H](C2)N(CC2CC2)CC[C@]314 [NALTRINDOLE] | – | – | – | – | – | – | – | – | – | – | – | – | – | ED50 (Mus musculus [23]): 0.04 nM
